Results: ChEMBL document CHEMBL5058577, “EUbOPEN Chemogenomics Library 2 (Multiplex)” (2022)

Tested on: U2OS
Assay: Multiplex assay against U2OS
Format: toxicity, cell-based
Details: human
Outline: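 At seeding, live cells were stained with Hoechst33342, BioTracker Green Microtubule Cytoskeleton Dye, MitoTracker Red and Annexin V Alexa Fluor 680. After compound addition they were imaged on a CQ1 microscope at 37°C and 5% CO2, and CellPathfinder machine-learning gating sorted them into Hoechst high-intensity objects or normal cells, with normal cells further split into healthy, pyknosed or fragmented nuclei and pyknosed cells into mitotic or apoptotic. Tubulin, mitochondrial-mass and membrane-permeability phenotypes are given as per cents of cells with healthy nuclei.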

[1] = 12 h, 1 µM, compound concentration 1 uM, replicate 1
[2] = 12 h, 1 µM, compound concentration 1 uM, replicate 2
[3] = 12 h, 10 µM, compound concentration 10 uM, replicate 1
[4] = 12 h, 10 µM, compound concentration 10 uM, replicate 2
[5] = 24 h, 1 µM, compound concentration 1 uM, replicate 1
[6] = 24 h, 1 µM, compound concentration 1 uM, replicate 2
[7] = 24 h, 10 µM, compound concentration 10 uM, replicate 1
[8] = 24 h, 10 µM, compound concentration 10 uM, replicate 2
[9] = 48 h, 1 µM, compound concentration 1 uM, replicate 1
[10] = 48 h, 1 µM, compound concentration 1 uM, replicate 2
[11] = 48 h, 10 µM, compound concentration 10 uM, replicate 1
[12] = 48 h, 10 µM, compound concentration 10 uM, replicate 2

For `O=C1[C@H](Cc2ccc(O)cc2)N2C(=O)CCN(C(=O)NCc3ccccc3)[C@H]2CN1Cc1cccc2ccccc12`, the “Population Apoptotic (%)” value [1] was 91%, the “Population Fragmented Nuclei (%)” value [1] was 13% and the “Population Healthy Nuclei (%)” value [1] was 74%. For the same compound, the “Population Hoechst High Intensity Objects (%)” value [1] was 4%, the “Population Membrane Permeable-Phenotype (%)” value [1] was 4% and the “Population Mitochondria Different-Phenotype (%)” value [1] was 1%. The “Population Mitotic Cells (%)” value [1] was 8%, the “Population Normal (%)” value [1] was 96% and the “Population Pyknosed Nuclei (%)” value [1] was 12%. For the same compound, the “Population Tubulin-Different-Phenotype (%)” value [1] was 1%, the “Total Cell Count” value [1] was 200 and the “Population Apoptotic (%)” value [2] was 84%. For the same compound, the “Population Fragmented Nuclei (%)” value [2] was 21%, the “Population Healthy Nuclei (%)” value [2] was 66% and the “Population Hoechst High Intensity Objects (%)” value [2] was 0%. For the same compound, the “Population Membrane Permeable-Phenotype (%)” value [2] was 5%, the “Population Mitochondria Different-Phenotype (%)” value [2] was 8% and the “Population Mitotic Cells (%)” value [2] was 15%. The “Population Normal (%)” value [2] was 99%, the “Population Pyknosed Nuclei (%)” value [2] was 11% and the “Population Tubulin-Different-Phenotype (%)” value [2] was 4%. For the same compound, the “Total Cell Count” value [2] was 113, the “Population Apoptotic (%)” value [3] was 60% and the “Population Fragmented Nuclei (%)” value [3] was 32%. For the same compound, the “Population Healthy Nuclei (%)” value [3] was 50%, the “Population Hoechst High Intensity Objects (%)” value [3] was 3% and the “Population Membrane Permeable-Phenotype (%)” value [3] was 55%. For the same compound, the “Population Mitochondria Different-Phenotype (%)” value [3] was 35%, the “Population Mitotic Cells (%)” value [3] was 40% and the “Population Normal (%)” value [3] was 96%. The “Population Pyknosed Nuclei (%)” value [3] was 17%, the “Population Tubulin-Different-Phenotype (%)” value [3] was 55% and the “Total Cell Count” value [3] was 207. The “Population Apoptotic (%)” value [4] was 72%, the “Population Fragmented Nuclei (%)” value [4] was 19% and the “Population Healthy Nuclei (%)” value [4] was 67%. For the same compound, the “Population Hoechst High Intensity Objects (%)” value [4] was 6%, the “Population Membrane Permeable-Phenotype (%)” value [4] was 38% and the “Population Mitochondria Different-Phenotype (%)” value [4] was 47%. For the same compound, the “Population Mitotic Cells (%)” value [4] was 27%, the “Population Normal (%)” value [4] was 93% and the “Population Pyknosed Nuclei (%)” value [4] was 13%. The “Population Tubulin-Different-Phenotype (%)” value [4] was 43%, the “Total Cell Count” value [4] was 88 and the “Population Apoptotic (%)” value [5] was 80%. For the same compound, the “Population Fragmented Nuclei (%)” value [5] was 13%, the “Population Healthy Nuclei (%)” value [5] was 73% and the “Population Hoechst High Intensity Objects (%)” value [5] was 2%. For the same compound, the “Population Membrane Permeable-Phenotype (%)” value [5] was 4%, the “Population Mitochondria Different-Phenotype (%)” value [5] was 1% and the “Population Mitotic Cells (%)” value [5] was 19%. For the same compound, the “Population Normal (%)” value [5] was 97%, the “Population Pyknosed Nuclei (%)” value [5] was 13% and the “Population Tubulin-Different-Phenotype (%)” value [5] was 2%. For the same compound, the “Total Cell Count” value [5] was 242, the “Population Apoptotic (%)” value [6] was 88% and the “Population Fragmented Nuclei (%)” value [6] was 14%. The “Population Healthy Nuclei (%)” value [6] was 71%, the “Population Hoechst High Intensity Objects (%)” value [6] was 1% and the “Population Membrane Permeable-Phenotype (%)” value [6] was 7%. The “Population Mitochondria Different-Phenotype (%)” value [6] was 5%, the “Population Mitotic Cells (%)” value [6] was 11% and the “Population Normal (%)” value [6] was 98%. For the same compound, the “Population Pyknosed Nuclei (%)” value [6] was 14%, the “Population Tubulin-Different-Phenotype (%)” value [6] was 4% and the “Total Cell Count” value [6] was 127. The “Population Apoptotic (%)” value [7] was 65%, the “Population Fragmented Nuclei (%)” value [7] was 34% and the “Population Healthy Nuclei (%)” value [7] was 42%. The “Population Hoechst High Intensity Objects (%)” value [7] was 3%, the “Population Membrane Permeable-Phenotype (%)” value [7] was 25% and the “Population Mitochondria Different-Phenotype (%)” value [7] was 23%. The “Population Mitotic Cells (%)” value [7] was 34%, the “Population Normal (%)” value [7] was 96% and the “Population Pyknosed Nuclei (%)” value [7] was 22%. The “Population Tubulin-Different-Phenotype (%)” value [7] was 25%, the “Total Cell Count” value [7] was 214 and the “Population Apoptotic (%)” value [8] was 85%. The “Population Fragmented Nuclei (%)” value [8] was 29%, the “Population Healthy Nuclei (%)” value [8] was 54% and the “Population Hoechst High Intensity Objects (%)” value [8] was 5%. The “Population Membrane Permeable-Phenotype (%)” value [8] was 36%, the “Population Mitochondria Different-Phenotype (%)” value [8] was 38% and the “Population Mitotic Cells (%)” value [8] was 14%. The “Population Normal (%)” value [8] was 94%, the “Population Pyknosed Nuclei (%)” value [8] was 16% and the “Population Tubulin-Different-Phenotype (%)” value [8] was 42%. For the same compound, the “Total Cell Count” value [8] was 91, the “Population Apoptotic (%)” value [9] was 81% and the “Population Fragmented Nuclei (%)” value [9] was 15%. For the same compound, the “Population Healthy Nuclei (%)” value [9] was 73%, the “Population Hoechst High Intensity Objects (%)” value [9] was 3% and the “Population Membrane Permeable-Phenotype (%)” value [9] was 2%. The “Population Mitochondria Different-Phenotype (%)” value [9] was 2%, the “Population Mitotic Cells (%)” value [9] was 18% and the “Population Normal (%)” value [9] was 96%. For the same compound, the “Population Pyknosed Nuclei (%)” value [9] was 11%, the “Population Tubulin-Different-Phenotype (%)” value [9] was 3% and the “Total Cell Count” value [9] was 326. The “Population Apoptotic (%)” value [10] was 95%, the “Population Fragmented Nuclei (%)” value [10] was 16% and the “Population Healthy Nuclei (%)” value [10] was 67%. For the same compound, the “Population Hoechst High Intensity Objects (%)” value [10] was 5%, the “Population Membrane Permeable-Phenotype (%)” value [10] was 3% and the “Population Mitochondria Different-Phenotype (%)” value [10] was 0%. For the same compound, the “Population Mitotic Cells (%)” value [10] was 4%, the “Population Normal (%)” value [10] was 94% and the “Population Pyknosed Nuclei (%)” value [10] was 15%. For the same compound, the “Population Tubulin-Different-Phenotype (%)” value [10] was 5%, the “Total Cell Count” value [10] was 168 and the “Population Apoptotic (%)” value [11] was 82%. For the same compound, the “Population Fragmented Nuclei (%)” value [11] was 37%, the “Population Healthy Nuclei (%)” value [11] was 43% and the “Population Hoechst High Intensity Objects (%)” value [11] was 5%. For the same compound, the “Population Membrane Permeable-Phenotype (%)” value [11] was 28%, the “Population Mitochondria Different-Phenotype (%)” value [11] was 16% and the “Population Mitotic Cells (%)” value [11] was 17%. For the same compound, the “Population Normal (%)” value [11] was 94%, the “Population Pyknosed Nuclei (%)” value [11] was 19% and the “Population Tubulin-Different-Phenotype (%)” value [11] was 19%. For the same compound, the “Total Cell Count” value [11] was 252, the “Population Apoptotic (%)” value [12] was 81% and the “Population Fragmented Nuclei (%)” value [12] was 33%. The “Population Healthy Nuclei (%)” value [12] was 46%, the “Population Hoechst High Intensity Objects (%)” value [12] was 4% and the “Population Membrane Permeable-Phenotype (%)” value [12] was 22%. For the same compound, the “Population Mitochondria Different-Phenotype (%)” value [12] was 20%, the “Population Mitotic Cells (%)” value [12] was 18% and the “Population Normal (%)” value [12] was 95%. The “Population Pyknosed Nuclei (%)” value [12] was 20%, the “Population Tubulin-Different-Phenotype (%)” value [12] was 18% and the “Total Cell Count” value [12] was 111.
